Data reported in ChEMBL document CHEMBL1124005, “Inhibitors of cyclic AMP phosphodiesterase. 4. Synthesis and evaluation of potential prodrugs of lixazinone (N-cyclohexyl-N-methyl-4-[(1,2,3,5-tetrahydro-2- oxoimidazo[2,1-b]quinazolin-7-yl)-oxy]butyramide, RS-82856)” (J Med Chem, 1988).
pIC50: −log10 of the molar value. Activity calls are given as the source filed them. The calls are words filed in the database; no cut-off is given here.

What was measured:
Canis familiaris [1] = assay: In vivo inotropic activity in canine model by intravenous administration of 0.316 mg/kg efficacious dose; assay type: functional, Canis lupus familiaris
[2] = In vitro inhibitory activity against platelet phosphodiesterase (PDE)
Method in brief: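 Human platelet cAMP PDE in 10 mM Tris-HCl pH 7.7, 10 mM MgSO4, 1 µM […]. Compounds dissolved in DMSO, held 10 min in medium before enzyme addition, then 10 min at 30 °C. Five inhibitor concentrations run in triplicate; IC50 read graphically from mean curves.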

Canis familiaris [3] = assay: In vivo inotropic activity in canine model by intraduodenal administration of 1.0 mg/kg efficacious dose; assay type: functional, Canis lupus familiaris
Homo sapiens = species: Homo sapiens; assay: Inhibition of platelet aggregation; assay type: functional
Canis familiaris [4] = assay: In vivo inotropic activity in canine model by intraduodenal administration of 3.16 mg/kg efficacious dose; assay type: functional, Canis lupus familiaris
Canis familiaris [5] = assay: In vivo inotropic activity in canine model by intravenous administration (Inactive); assay type: functional, organism-based; conditions: Canis lupus familiaris
Canis familiaris [6] = assay: In vivo inotropic activity in canine model by intraduodenal administration (Inactive); assay type: functional, organism-based; conditions: Canis lupus familiaris
Canis familiaris [7] = assay: In vivo inotropic activity in canine model by intravenous administration 1.0 mg/kg efficacious dose; assay type: functional, Canis lupus familiaris
Canis familiaris [8] = assay: In vivo inotropic activity in canine model by intravenous administration of 0.10 mg/kg efficacious dose; assay type: functional, Canis lupus familiaris; conditions: dose 0.1 mg/kg
Canis familiaris [9] = assay: Pharmacokinetic parameter AUC was determined in dog after oral administration of 17b; assay type: ADME, organism-based, Canis lupus familiaris; conditions: in vivo
Method in brief: (§1)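 Six fasted conscious female dogs (9.4–10.5 kg) were each given one oral hard-gelatin capsule, dose equivalent to 15 mg parent drug, with 1 week between doses. Jugular blood was sampled at 0–24 h. Plasma parent drug was measured by HPLC after SCX/C-18 extraction (C-8, 280 nm, limit 5 ng/mL). AUC0–24 h was calculated by trapezoidal rule; values are mean ± SD.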

Canis familiaris [10] = assay: In vivo inotropic activity in canine model by intraduodenal administration of 0.316 mg/kg efficacious dose; assay type: functional, Canis lupus familiaris
Canis familiaris [11] = assay: Pharmacokinetic parameter AUC was determined in dog after oral administration of 2b; assay type: ADME, organism-based, Canis lupus familiaris; conditions: in vivo; method in brief: as §1

| Structure (SMILES) | Max CF response (Canis familiaris [1]) [%] | IC50 [2] [nM] | pIC50 (Homo sapiens) | Max CF response (Canis familiaris [4]) [%] | also measured |
| --- | --- | --- | --- | --- | --- |
| CCOC(=O)C(CCOc1ccc2c(c1)CN1CC(=O)NC1=N2)C(=O)N(C)C1CCCCC1 (stereo not given) | 50 | 6.1 |  |  | Max CF response (Canis familiaris [3]): 50% |
| CN(C(=O)C(CCOc1ccc2c(c1)CN1CC(=O)NC1=N2)C(=O)O)C1CCCCC1 (stereo not given) | 58 | 5 |  |  | Max CF response (Canis familiaris [3]): 20% |
| Br.CN(C(=O)CCCOc1ccc2c(c1)CN(CC(=O)OC1CCCCC1)C(N)=N2)C1CCCCC1 |  | 52 | 5.92 | 45 |  |
| Br.CN(C(=O)CCCOc1ccc2c(c1)CN(CC(=O)OC(C)(C)C)C(N)=N2)C1CCCCC1 |  | 430 | 5.37 |  | Max CF response (Canis familiaris [5]): inactive; Max CF response (Canis familiaris [6]): inactive |
| CN(C(=O)CCCOc1ccc2c(c1)CN1CC(=O)N(COC(=O)C(C)(C)C)C1=N2)C1CCCCC1 |  | 150 |  |  |  |
| CCOC(=O)CN1Cc2cc(OCCCC(=O)N(C)C3CCCCC3)ccc2N=C1NC(C)=O |  | 3100 | 4.00 | 58 | Max CF response (Canis familiaris [7]): 58% |
| Br.CN(C(=O)CCCOc1ccc2c(c1)CN(CC(N)=O)C(N)=N2)C1CCCCC1 | 37 | 120 | 5.38 | 37 |  |
| Br.CCOC(=O)CN1Cc2cc(OCCCC(=O)N(C)C3CCCCC3)ccc2N=C1N | 75 | 9.3 |  | 62 |  |
| Br.CC(OC(=O)CN1Cc2cc(OCCCC(=O)N(C)C3CCCCC3)ccc2N=C1N)c1ccccc1 (stereo not given) | 61 | 8 | 6.82 | 64 |  |
| Br.CC(OC(=O)CN1Cc2cc(OCCCC(=O)N(C)C3CCCCC3)ccc2N=C1N)C(C)(C)C (stereo not given) |  | 470 | 4.77 | 62 |  |
| Br.CN(C(=O)CCCOc1ccc2c(c1)CN(CC(=O)Nc1ccccc1)C(N)=N2)C1CCCCC1 | 64 | 100 | 5.27 | 37 |  |
| CN(C(=O)CCCOc1ccc(N)c(CN2CC(=O)NC2=O)c1)C1CCCCC1 |  | 3400 |  |  |  |
| CN(C(=O)CCCOc1ccc2c(c1)CN1CC(=O)NC1=N2)C1CCCCC1 [LIXAZINONE] |  | 6 | 7.30 |  | Max CF response (Canis familiaris [8]): 71%; AUC (Canis familiaris [9]): 268 ng·h/mL; Max CF response (Canis familiaris [10]): 42%; AUC (Canis familiaris [11]): 257 ng·h/mL |
| CN(C(=O)CCCOc1ccc2c(c1)CN1CC(=O)N(CN3CCOCC3)C1=N2)C1CCCCC1 |  | 16 |  |  | Max CF response (Canis familiaris [8]): 65%; Max CF response (Canis familiaris [10]): 25% |
| Br.CN(C(=O)CCCOc1ccc2c(c1)CN(CC(=O)O)C(N)=N2)C1CCCCC1 |  | 60 |  |  | Max CF response (Canis familiaris [5]): inactive; Max CF response (Canis familiaris [6]): inactive |
| Br.CN(C(=O)CCCOc1ccc2c(c1)CN(CC(=O)N1CCOCC1)C(N)=N2)C1CCCCC1 | 71 | 52 | 6.15 | 70 |  |
| Br.CC(C)OC(=O)CN1Cc2cc(OCCCC(=O)N(C)C3CCCCC3)ccc2N=C1N | 40 | 63 | 5.47 | 31 |  |
| Br.CN(C(=O)CCCOc1ccc2c(c1)CN(CC(=O)N1CCCCC1)C(N)=N2)C1CCCCC1 |  | 10 |  |  |  |
| Br.CN(C(=O)CCCOc1ccc2c(c1)CN(CC(=O)OCC(C)(C)C)C(N)=N2)C1CCCCC1 |  | 35 |  |  |  |
| CN(C(=O)CCCOc1ccc2c(c1)CN(CC(N)=O)C(=O)N2)C1CCCCC1 |  | 18500 |  |  |  |
